Consider 2 molecules from ChEMBL document CHEMBL5532650, “Discovery of an orally active nitrothiophene-based antitrypanosomal agent” (Eur J Med Chem, 2024).

The subject of data set [1] is Trypanosoma brucei rhodesiense. The experiment in a line: In vivo antitrypanosomal activity against Trypanosoma brucei rhodesiense infected in female NMRI mouse assessed survival rate at 200 mg/kg, po qd measured upto 60 days. To be noted: time <= 60.0 day.
For the next data set, the system named is HepG2. The experiment in a line: Cytotoxicity against human HepG2 cells assessed as cell growth measured after 72 hrs mby MTT assay. The data set is classed as toxicity, cell-based. As to conditions: hepg2, 72 h. Summed up: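 HepG2 in DMEM:F12 with 10% FBS were seeded at 5 x 10^5 cells/mL and allowed 18-24 h. Compounds in DMSO over 0.01–300 μM for 72 h. MTT was then added for 30 min, formazan dissolved in DMSO and absorbance read at 550 nm. Triplicates; SDS (10%) and podophyllotoxin were the controls. CC50 = half-maximal cellular viability.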
A general note: Formazan colour is commonly taken as a measure of viable cells.

The nature of data set [2]: Cmax in C57BL/6 mouse at 5 mg/kg, po measured upto 24 hrs by LC-MS/MS analysis. As to conditions: in vivo.
Data set [3] in a line: Initial plasma concentration in C57BL/6 mouse at 1 mg/kg, iv measured upto 24 hrs by LC-MS/MS analysis. The data set is classed as ADME, organism-based. Summed up: (§1)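 Fasted male C57BL/6 mice (n = 3/group) were given a single IV dose of 1 mg/kg. Vehicle was 5% DMSO, 10% solutol and 85% PBS with 20% Captisol, at 1 mL/kg. Blood was taken at 0.083, 0.25, 0.5, 1, 2, 4, 6, 8 and 24 h and spun at 4°C to plasma. Plasma levels were measured by LC-MS/MS and parameters derived by non-compartmental analysis.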

A short description of data set [4]: Clearance in C57BL/6 mouse at 1 mg/kg, iv measured upto 24 hrs by LC-MS/MS analysis. As to conditions: in vivo. Format: ADME, organism-based. Summed up: as §1
For data set [5], the system named is Trypanosoma brucei rhodesiense. The experiment in a line: Inhibition of Trypanosoma brucei rhodesiense MVAT4 strain Cathepsin-L expressed in Pichia pastoris at 10 uM relative to control. In a few lines:
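Trypanosomal cathepsin L, expressed in Pichia pastoris and purified, was tested at 10 μM after 1 hour. The read-out was percentage inhibition, with E-64 as positive control.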

Data set [6] is described as follows: Metabolic stability in mouse liver microsomes assessed as half life at 0.1 uM measured for every 15 mins by HPLC-MS/MS analysis. Format: ADME, Microsome. To be noted: 0.25 h. Background: Liver microsomes are a subcellular fraction often used to study metabolism.
A short description of data set [7]: AUC (0 to infinity) in C57BL/6 mouse at 5 mg/kg, po measured upto 24 hrs by LC-MS/MS analysis. As to conditions: in vivo.
In data set [8] the test system is Trypanosoma brucei brucei. Kind of data set: Antitrypanosomal activity against bloodstream forms of Trypanosoma brucei brucei strain 427 assessed as growth inhibition measured after 48 hrs by Alamar blue assay. The data set is classed as functional, organism-based. As to conditions: Trypanosoma brucei, 427, 48 h. Summed up: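 Bloodstream T. b. brucei 427 at 5 x 10^3 cells/well in supplemented HMI-9 with 10% FBS. Compounds in DMSO over 0.01–50 μM, triplicates. After 48 h exposure, Alamar blue was added for 4 h at 37°C. Fluorescence read at ex/em 530/590 nm; suramin was the positive control. EC50 = half-maximal trypanosomal viability.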
(In general: Resazurin is reduced to fluorescent resorufin, in cell work by metabolically active cells.)

The test system of data set [9] is Trypanosoma brucei rhodesiense. Kind of data set: Antitrypanosomal activity against bloodstream forms of Trypanosoma brucei rhodesiense STIB 900 assessed as growth inhibition incubated for 70 hrs followed by treated with resazurin 2 to 4 hrs by resazurin based fluorescence assay. The data set is classed as functional, organism-based. Summed up:
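Bloodstream STIB 900 at 2x10^4 parasites/well in HMI-9 with 15% heat-inactivated horse serum. Eleven 3-fold dilutions spanned 100 to 0.002 μM. Plates ran 70 h at 37 °C in 5% CO2, then resazurin for 2–4 h. Fluorescence read at ex/em 536/588 nm; melarsoprol was the control.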

Data set [10] is described as follows: Half life in C57BL/6 mouse at 1 mg/kg, iv measured upto 24 hrs by LC-MS/MS analysis. To be noted: in vivo. The data set is classed as ADME, organism-based. In a few lines: as §1
The nature of data set [11]: Mean residence time in C57BL/6 mouse at 5 mg/kg, po measured upto 24 hrs by LC-MS/MS analysis. As to conditions: in vivo.
Data set [12] in a line: AUC (0 to infinity) in C57BL/6 mouse at 1 mg/kg, iv measured upto 24 hrs by LC-MS/MS analysis. Format: ADME, organism-based. As to conditions: in vivo. In a few lines:
as §1

The nature of data set [13]: Metabolic stability in mouse liver S9 fraction assessed as half life at 0.1 uM measured for every 15 mins by HPLC-MS/MS analysis. The data set is classed as ADME, subcellular. As to conditions: s9, 0.25 h.
Data set [14] can be described thus: Oral bioavailability in C57BL/6 mouse at 5 mg/kg measured upto 24 hrs by LC-MS/MS analysis. To be noted: in vivo.
Data set [15] has as its system Trypanosoma brucei brucei. The experiment in a line: In vivo antitrypanosomal activity against Trypanosoma brucei brucei AnTat1.1 trypomastigotes expressing Renilla luciferase infected in BALB/c mouse assessed suppression of parasite growth at 100 mg/kg, po treated for 5 days. To be noted: time 5.0 day.
A short description of data set [16]: Half life in C57BL/6 mouse at 5 mg/kg, po measured upto 24 hrs by LC-MS/MS analysis. To be noted: in vivo.
The subject of data set [17] is Trypanosoma brucei brucei. The experiment in a line: In vivo antitrypanosomal activity against Trypanosoma brucei brucei AnTat1.1 trypomastigotes expressing Renilla luciferase infected in BALB/c mouse assessed reduction in parasitemia at 100 mg/kg, po treated for 5 days. To be noted: time 5.0 day.
Data set [18] deals with Trypanosoma brucei brucei. The experiment in a line: In vivo antitrypanosomal activity against Trypanosoma brucei brucei AnTat1.1 trypomastigotes expressing Renilla luciferase infected in BALB/c mouse assessed suppression of parasite growth at 100 mg/kg, ip treated for 5 days. To be noted: time 5.0 day.
Data set [19] concerns Trypanosoma brucei gambiense. Kind of data set: Antitrypanosomal activity against bloodstream forms of Trypanosoma brucei gambiense 130R assessed as growth inhibition incubated for 68 hrs followed by treated with resazurin 4 to 6 hrs by resazurin based fluorescence assay. The data set is classed as functional, organism-based. In a few lines: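 Bloodstream 130R at 4x10^4 parasites/well in HMI-9 with 15% heat-inactivated fetal calf and 5% human serum. Eleven 3-fold dilutions spanned 100 to 0.002 μM. Plates ran 68 h at 37 °C in 5% CO2, then resazurin for 4–6 h. Fluorescence read at ex/em 536/588 nm; melarsoprol was the control.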

The nature of data set [20]: Apparent volume of distribution in C57BL/6 mouse at 1 mg/kg, iv measured upto 24 hrs by LC-MS/MS analysis. As to conditions: in vivo, read-out: Vz. Format: ADME, organism-based. In a few lines:
as §1

The nature of data set [21]: AUC (0 to t) in C57BL/6 mouse at 5 mg/kg, po measured upto 24 hrs by LC-MS/MS analysis. As to conditions: in vivo.
The nature of data set [22]: Tmax in C57BL/6 mouse at 5 mg/kg, po measured upto 24 hrs by LC-MS/MS analysis. As to conditions: in vivo.
The nature of data set [23]: Volume of distribution at steady state in C57BL/6 mouse at 1 mg/kg, iv measured upto 24 hrs by LC-MS/MS analysis. To be noted: in vivo, read-out: Vdss. Format: ADME, organism-based. In a few lines:
as §1

Data set [24] in a line: Mean residence time in C57BL/6 mouse at 1 mg/kg, iv measured upto 24 hrs by LC-MS/MS analysis. The data set is classed as ADME, organism-based. To be noted: in vivo. In a few lines: as §1
The nature of data set [25]: AUC (0 to t) in C57BL/6 mouse at 1 mg/kg, iv measured upto 24 hrs by LC-MS/MS analysis. The data set is classed as ADME, organism-based. To be noted: in vivo. Summed up:
as §1

Data set [26] is described as follows: Tmax in mouse at 25 mg/kg, po. The data set is classed as ADME, organism-based. As to conditions: in vivo.
Data set [27] is described as follows: Half life in mouse at 25 mg/kg, po. The data set is classed as ADME, organism-based. As to conditions: in vivo.

Calls of active or inactive are those of the source.

One may read the CC50 as the concentration giving 50% cytotoxicity. For orientation: Cmax means the highest concentration seen after dosing. By clearance is commonly meant the volume of plasma or blood freed of the substance per unit of time. A lower clearance goes with a low capacity for elimination. A word on the inhibition: it is the share of the control response that was lost under treatment. What is called AUC is concentration integrated over time. A lower AUC goes with less exposure. For orientation: EC50 means the concentration needed to bring the measured effect to its halfway point. As usually defined, the half-life is the time needed for the level to fall by half in the phase considered. A high value points to slow loss. One may read the MRT as the average time that molecules of a dose stay in the body. In general, AUC(0-t) refers to the area under the concentration-time curve up to a stated or last time point. Higher therefore signals high exposure. What is called Tmax is the time from dosing to the highest level.

With `CNC(=O)/C=C/CNC(=O)c1ccc([N+](=O)[O-])s1`, the outcome in data set [1], in data set [15], in data set [17] and in data set [18] was Active. Moreover, the CC50 with HepG2 was over 75000 nM. In addition, in data set [2], the highest level (Cmax) was 1650 ng/mL. In addition, the C0 at 24 h in data set [3] amounted to 636 ng/mL. The clearance in [4] came out at 48.8 mL/min/kg. This molecule also had an inhibition in data set [5] of 43.9%. For the same molecule, the t1/2 in data set [6] and in data set [13] was over 60 min each time. In addition, the values for the area under the curve (AUC) in data set [7] and in data set [12] were 1702.8 ng·h/mL and 343.2 ng·h/mL, respectively. Besides, the EC50 in data set [8] came to 540 nM; in data set [9] it was 140 nM; in data set [19], 130 nM. Further, the half-life in data set [10] was 24 min; in data set [16], 30 min. Also, the mean residence time MRT in data set [11] stood at 54 min; in data set [24], 30 min. This molecule showed a F in data set [14] of 99.2%. Besides, the Vd in data set [20] amounted to 1.7 L/kg; in data set [23], 1.6 L/kg. Further, the figures for the exposure AUC(0-t) at 24 h in data set [21] and in data set [25] were 1700 ng·h/mL and 333 ng·h/mL, respectively. The time to peak (Tmax) in data set [22] was 18 min.
On to `CSc1ccc(OCc2ncc([N+](=O)[O-])n2C)cc1` [FEXINIDAZOLE], for which, in [26], the Tmax was 15 min. This molecule also showed a half-life in data set [27] of 48 min.
